# Results collected from several papers.
# Lines come from different studies, so protocols differ.
# Target: Serine/threonine-protein kinase SIK3 (SIK3, Homo sapiens, UniProt Q9Y2K2)
SMILES,assay,conditions,measurement,result
C#Cc1cc(-c2cc(Nc3nc(N[C@@H](C)c4ccc(F)cn4)ncc3Cl)n[nH]2)ccc1C=O,"enzyme activity, inhibitor",0.2 µM,inhibition,31.1%
CC(C)S(=O)(=O)c1ccc2nccc(Nc3ccc4sc(C5CCCC5)nc4c3)c2c1,"enzyme activity, inhibitor",1 µM,activity vs control,104%
Cc1cc(O)c(-c2ccc([C@@H](C)CN(C)C)cc2)c2c1[nH]c(=O)c1sccc12,"enzyme activity, inhibitor",0.1 µM,inhibition,-11.2%
CCCCC(=O)Nc1ccc(-c2ccc3ncn(CCC)c(=O)c3c2)cn1,"binding, competition with immobilised ligand",0.5 µM,remaining binding,100%
CN1CCN(C(=O)c2ccc(NC(=O)Nc3ccc(N(C)c4ccnc(Nc5ccc(CS(C)(=O)=O)cc5)n4)cc3)cc2)CC1,"binding, competition with immobilised ligand",1 µM,remaining binding,86%
C=CC(=O)N1CCC([C@@H]2CCNc3c(C(N)=O)c(-c4ccc(Oc5ccccc5)cc4)nn32)CC1,"enzyme activity, inhibitor",1 µM,inhibition,9%
C1=C/COCc2cc(ccc2OCCN2CCCC2)Nc2nccc(n2)-c2cccc(c2)COC/1,cell-free assay,0.1 µM,remaining signal,83%
Cc1ccc(NC(=O)c2ccnc(C(F)(F)F)c2)cc1-c1cc(OCCO)nc(N2CCOCC2)c1,"binding, competition with immobilised ligand",1 µM,remaining binding,86%
CO[C@@H]1[C@H](N(C)C(=O)c2ccccc2)C[C@H]2O[C@]1(C)n1c3ccccc3c3c4c(c5c6ccccc6n2c5c31)C(=O)NC4,"enzyme activity, inhibitor",1 µM,inhibition,79%
